From ChEMBL document CHEMBL1759994, “The discovery and synthesis of potent zwitterionic inhibitors of renin” (Bioorg Med Chem Lett, 2011)

Experiments:
Blood [1] = assay: Metabolic stability in rhesus monkey whole blood assessed as conversion to (1R,2R)-2-((3-(((3R,4S)-N-cyclopropyl-4-(4-(2-(2,6-dichloro-4-methylphenoxy)ethoxy)phenyl)piperidine-3-carboxamido)methyl)-5-(3-methoxypropyl)phenoxy)methyl)cyclopropanecarboxylic acid after 20 mins; assay type: ADME, tissue-based, Macaca mulatta
Blood [2] = assay: Metabolic stability in Sprague-Dawley rat whole blood assessed as conversion to (1R,2R)-2-((3-(((3R,4S)-N-cyclopropyl-4-(4-(2-(2,6-dichloro-4-methylphenoxy)ethoxy)phenyl)piperidine-3-carboxamido)methyl)-5-(3-methoxypropyl)phenoxy)methyl)cyclopropanecarboxylic acid after 20 mins; assay type: ADME, tissue-based
How it was run: (§1)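 Prodrugs were incubated for 20 min in rat or human whole blood, or in rat or human liver S9 fraction (n = 2). The read-out was % conversion to the parent carboxylic acid.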

Blood [3] = assay: Metabolic stability in human whole blood assessed as conversion to (1R,2R)-2-((3-(((3R,4S)-N-cyclopropyl-4-(4-(2-(2,6-dichloro-4-methylphenoxy)ethoxy)phenyl)piperidine-3-carboxamido)methyl)-5-(3-methoxypropyl)phenoxy)methyl)cyclopropanecarboxylic acid after 20 mins; assay type: ADME, tissue-based; how it was run: as §1
Liver [4] = assay: Metabolic stability in Sprague-Dawley rat liver S9 fraction assessed as conversion to (1R,2R)-2-((3-(((3R,4S)-N-cyclopropyl-4-(4-(2-(2,6-dichloro-4-methylphenoxy)ethoxy)phenyl)piperidine-3-carboxamido)methyl)-5-(3-methoxypropyl)phenoxy)methyl)cyclopropanecarboxylic acid after 20 mins; assay type: ADME, subcellular; details: s9, 20 min; how it was run: as §1
Liver [5] = assay: Metabolic stability in human liver S9 fraction assessed as conversion to (1R,2R)-2-((3-(((3R,4S)-N-cyclopropyl-4-(4-(2-(2,6-dichloro-4-methylphenoxy)ethoxy)phenyl)piperidine-3-carboxamido)methyl)-5-(3-methoxypropyl)phenoxy)methyl)cyclopropanecarboxylic acid after 20 mins; assay type: ADME, subcellular; details: s9, 20 min; how it was run: as §1
Renin [6] = molecular target: T1, Renin (Homo sapiens, UniProt P00797); assay: Inhibition of human recombinant renin in human citreated-plasma
T1 sequence (P00797 whole entry): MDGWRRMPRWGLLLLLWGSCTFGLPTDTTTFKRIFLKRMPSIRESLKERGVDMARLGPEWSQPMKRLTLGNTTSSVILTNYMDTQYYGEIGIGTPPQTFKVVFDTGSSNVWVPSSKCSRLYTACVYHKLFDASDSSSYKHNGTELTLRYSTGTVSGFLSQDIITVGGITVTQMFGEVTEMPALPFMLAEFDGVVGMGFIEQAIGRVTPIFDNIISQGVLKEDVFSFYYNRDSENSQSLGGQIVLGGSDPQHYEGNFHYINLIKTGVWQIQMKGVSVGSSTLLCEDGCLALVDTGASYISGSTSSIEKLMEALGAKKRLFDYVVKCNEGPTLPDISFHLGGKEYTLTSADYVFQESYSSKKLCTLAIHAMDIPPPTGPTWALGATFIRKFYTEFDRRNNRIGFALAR

[7] = molecular target: Voltage-gated inwardly rectifying potassium channel KCNH2 (Homo sapiens, UniProt Q12809); assay: Binding affinity to human ERG
Cytochrome P450 3A4 [8] = molecular target: T2, Cytochrome P450 3A4 (Homo sapiens, UniProt P08684); assay: Inhibition of human CYP3A4 in human liver microsomes assessed as formation of 6beta-hydroxy-testosterone using testosterone as substrate by high throughput mass spectrometry in absence of NADPH; assay type: ADME, Microsome
Cytochrome P450 3A4 [9] = molecular target: T2, Cytochrome P450 3A4; assay: Inhibition of human CYP3A4 in human liver microsomes assessed as formation of 6beta-hydroxy-testosterone using testosterone as substrate by high throughput mass spectrometry preincubated for 30 mins in presence of NADPH; assay type: ADME, Microsome
CYP3A4 = CYP3A4 (Homo sapiens, UniProt P08684); assay: Ratio of IC50 for human CYP3A4 in absence of NADPH to IC50 for human CYP3A4 preincubated for 30 mins in presence of NADPH; details: read-out: Ratio IC50
[10] = Metabolic stability in dog whole blood assessed as conversion to (1R,2R)-2-((3-(((3R,4S)-N-cyclopropyl-4-(4-(2-(2,6-dichloro-4-methylphenoxy)ethoxy)phenyl)piperidine-3-carboxamido)methyl)-5-(3-methoxypropyl)phenoxy)methyl)cyclopropanecarboxylic acid after 20 mins; assay type: ADME, tissue-based, Canis lupus familiaris
Renin [11] = molecular target: T1, Renin; assay: Inhibition of human recombinant renin in PBS buffer using tetradecapeptide at pH 7.4
[12] = Oral bioavailability in Sprague-Dawley rat at 30 mg/kg as 0.5% methocel suspension; assay type: ADME, organism-based; details: in vivo
[13] = AUC (0 to 24 hrs) in Sprague-Dawley rat at 30 mg/kg, po as 0.5% methocel suspension; assay type: ADME, organism-based; design: time < 24 hr, dose 30 mg/kg, route oral; details: plasma
[14] = Oral bioavailability in Beagle dog at 3 mg/kg in 0.5% methocel; assay type: ADME, organism-based, Canis lupus familiaris; details: in vivo
[15] = AUC (0 to 24 hrs) in Beagle dog at 3 mg/kg, po in 0.5% methocel; assay type: ADME, organism-based, Canis lupus familiaris; design: time < 24 hr, dose 3 mg/kg, route oral; details: plasma

T2 sequence (P08684 whole entry): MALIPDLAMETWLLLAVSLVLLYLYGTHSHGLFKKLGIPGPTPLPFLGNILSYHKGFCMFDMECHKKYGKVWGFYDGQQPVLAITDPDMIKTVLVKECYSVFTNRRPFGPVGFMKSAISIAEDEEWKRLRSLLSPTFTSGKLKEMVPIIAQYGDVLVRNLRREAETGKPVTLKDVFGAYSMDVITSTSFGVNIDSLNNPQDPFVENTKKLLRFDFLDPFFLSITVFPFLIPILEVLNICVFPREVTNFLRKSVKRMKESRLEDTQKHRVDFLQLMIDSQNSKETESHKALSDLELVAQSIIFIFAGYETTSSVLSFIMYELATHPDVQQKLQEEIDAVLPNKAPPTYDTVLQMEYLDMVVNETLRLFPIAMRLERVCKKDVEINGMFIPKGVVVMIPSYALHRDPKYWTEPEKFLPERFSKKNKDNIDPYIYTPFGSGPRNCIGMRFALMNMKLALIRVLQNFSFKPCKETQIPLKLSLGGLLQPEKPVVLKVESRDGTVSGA
CYP3A4, sequence (P08684 whole entry): as above
Voltage-gated inwardly rectifying potassium channel KCNH2, sequence (Q12809 whole entry): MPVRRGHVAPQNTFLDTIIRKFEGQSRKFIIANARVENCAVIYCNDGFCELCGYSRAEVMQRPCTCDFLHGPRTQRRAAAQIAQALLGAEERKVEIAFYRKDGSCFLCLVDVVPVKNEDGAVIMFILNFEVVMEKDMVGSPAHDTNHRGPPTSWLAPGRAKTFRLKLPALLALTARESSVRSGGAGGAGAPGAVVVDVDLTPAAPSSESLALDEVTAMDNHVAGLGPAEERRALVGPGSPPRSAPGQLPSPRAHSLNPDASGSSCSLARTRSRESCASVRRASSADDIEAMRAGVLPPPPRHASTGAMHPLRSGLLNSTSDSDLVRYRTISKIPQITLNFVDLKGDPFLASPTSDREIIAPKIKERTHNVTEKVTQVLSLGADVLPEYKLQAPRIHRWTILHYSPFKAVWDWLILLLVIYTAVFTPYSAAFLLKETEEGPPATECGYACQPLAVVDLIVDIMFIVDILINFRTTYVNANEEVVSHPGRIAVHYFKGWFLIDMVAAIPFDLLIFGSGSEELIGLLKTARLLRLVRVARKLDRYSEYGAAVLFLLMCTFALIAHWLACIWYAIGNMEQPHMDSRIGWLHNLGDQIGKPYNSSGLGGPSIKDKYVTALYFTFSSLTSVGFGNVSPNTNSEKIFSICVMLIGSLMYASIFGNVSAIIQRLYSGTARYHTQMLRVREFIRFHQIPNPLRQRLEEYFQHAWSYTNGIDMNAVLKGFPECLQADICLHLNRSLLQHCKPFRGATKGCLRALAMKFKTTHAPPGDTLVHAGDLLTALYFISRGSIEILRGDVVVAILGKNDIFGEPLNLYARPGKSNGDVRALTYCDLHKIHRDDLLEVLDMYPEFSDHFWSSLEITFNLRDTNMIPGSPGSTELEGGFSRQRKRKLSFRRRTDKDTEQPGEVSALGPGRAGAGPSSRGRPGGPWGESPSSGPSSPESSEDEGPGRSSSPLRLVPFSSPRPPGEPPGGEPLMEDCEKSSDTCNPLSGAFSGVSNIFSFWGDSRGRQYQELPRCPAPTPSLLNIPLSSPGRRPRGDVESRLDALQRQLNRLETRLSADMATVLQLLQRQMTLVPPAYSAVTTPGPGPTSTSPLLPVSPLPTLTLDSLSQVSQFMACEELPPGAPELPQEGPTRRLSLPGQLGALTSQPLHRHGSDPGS

- Activity (Blood [1]): 15%
- Activity (Blood [2]): 99%
- Activity (Blood [3]): 3%
- Activity (Liver [4]): 60%
- Activity (Liver [5]): 56%
- IC50 (Renin [6]): 11 nM
- IC50 (Cytochrome P450 3A4 [8]): 19300 nM
- IC50 (Cytochrome P450 3A4 [9]): 1400 nM
- Activity [10]: 2%
- IC50 (Renin [11]): 0.064 nM
- bioavailability [12]: 52%
- AUC(0-t) at 24 h [13]: 5700 nM·h
- bioavailability [14]: 6%
- AUC(0-t) at 24 h [15]: 10 nM·h
Structure (SMILES): CCOC(=O)[C@H]1C[C@@H]1COc1cc(CCCOC)cc(CN(C(=O)[C@H]2CNCC[C@@H]2c2ccc(OCCOc3c(Cl)cc(C)cc3Cl)cc2)C2CC2)c1
- Ki [7]: 80 nM
- IC50 shift (CYP3A4): 14
